S100A4 inh HTS: inhibitors of human S100A4 binding to myosin IIA peptide; P26447; S100A4/TAMRA-MyoIIA peptide fluorescence polarization; inhibition, % at 10.7 µM; 0.14% of 360,000 active; AID 652163;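 active = mean inhibition of at least 70% across replicates, with every replicate also reaching that level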
Target sequence (P26447 whole entry, looked up): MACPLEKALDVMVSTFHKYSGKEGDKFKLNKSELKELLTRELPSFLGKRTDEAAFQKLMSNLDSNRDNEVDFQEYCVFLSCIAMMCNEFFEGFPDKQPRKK
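Material: S100A4 monomer (human). Medium: Calcium-containing HEPES buffer, pH 7.2. Probe or stimulus: labelled myosin peptide probe, 5 nM. Compound dosing: one concentration per compound. Timing: polarization read 5 min after assay mix addition, stable 5–60 min. Benchmarks: DMSO as neutral control, TFP as positive control.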
F508del corr: correctors of CFTR F508del function in bronchial epithelial cells; CFBE cells, YFP halide quenching; stimulated with forskolin plus potentiator P3; % fluorescence drop versus neutral controls; activity (quench increase), % at 7.58 µM; 0.36% of 350,000 active;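 active = mean added fluorescence quench of at least 8% versus neutral control, with both replicates also reaching 8%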;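 note: cells transiently co-express mutant CFTR-F508del with the halide-sensitive YFP; corrector assay measuring rescue of mutant channel to the surface after 24 h compound exposure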
Env fusion inh: blocks HIV Env-driven cell-cell fusion. HeLa-JRFL Env/CEM21 cell fusion, luciferase. inhibition, % at 12.3 µM. 1.1% of 360,000 active. AID 651610;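 active = mean replicate inhibition score of at least 50 and every replicate individually at or above 50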;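 note: 0% = plate neutral controls and 100% = maraviroc near 300 nM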
E-sel inducer: E-selectin induction on HUVECs. P16581. HUVEC E-selectin immunofluorescence imaging; normalized: neutral wells 0, TNF-alpha wells 100. activation, % at 7.58 µM. 0.37% of 260,000 active;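 active = mean E-selectin-positive cell signal at least 10% of the positive control, reached in at least 60% of replicates, without over 20% cell loss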
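Test system: HUVEC; input: 3,000 HUVEC/well; measured by: immunofluorescence imaging; read-out: % PE-positive cells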
FGF22 binding-1: binders of recombinant human FGF22 by thermal shift; Q9HCT0; AID 651658; 1.5% of 340,000 active; SYPRO orange fluorescence; percent of sucrose octasulfate shift, DMSO zero; activity (Tm shift, normalised), % at 9.99 µM;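 active = mean Tm shift, scaled 0 neutral to 100 positive control, at about 1.3% or above, every replicate too, limit read from the data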
Target sequence (Q9HCT0 whole entry, looked up): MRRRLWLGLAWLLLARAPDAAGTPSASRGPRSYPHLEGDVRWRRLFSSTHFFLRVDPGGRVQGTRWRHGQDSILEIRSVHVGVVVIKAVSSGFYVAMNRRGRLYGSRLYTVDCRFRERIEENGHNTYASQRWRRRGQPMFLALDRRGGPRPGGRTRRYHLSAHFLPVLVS
FGF22 binding-2: binds human FGF22 shifting its melting temperature | shares compounds with FGF22 binding-1 | recombinant FGF22 thermal shift, SYPRO orange fluorescence | thermal shift activity, °C (ΔTm) at 38 µM | 2% of 1,000 active | AID 720646;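 active = fitted rise in melting shift crosses a set limit at or below the top valid dose tested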
FGF22 TSA: binders of human FGF22 by thermal shift. AID 743017. 50 tested, under 10 active. shares compounds with FGF22 binding-1. Tm shift (activity), % at 38 µM. Thermal shift assay, SYPRO orange, melting temperature shift;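 active = compounds whose fitted dose curve of melting temperature shift rises past a set threshold within the tested doses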
SYPRO no-protein: shows thermal shift signal without protein, FGF22 counter-screen | AC50, µM (series often up to 38 µM) | shares compounds with FGF22 binding-1 | 2% of 1,000 active | compound-only SYPRO orange thermal shift counter-screen, no protein;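 active = rising signal whose fitted curve reaches the 0.54 level within the top valid dose, showing a melting point, actives reach about 13 µM in these data; inactive = the rest, including activity in the opposite direction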; note: value is where the raw curve crosses a fixed level and not half-maximal
Active calls of the source: *; i = inactive; nt = no result shown; [ ] = another dose, or the depositor's remark. Hits are enriched below; roughly 2.7% of the tested compounds scored in any of these assays.

SMILES	S100A4 inh HTS	F508del corr	Env fusion inh	E-sel inducer	FGF22 binding-1	FGF22 binding-2	SYPRO no-protein	others
CC(C)NC(=O)Nc1cccc2c1O[C@@H](CN(C)Cc1ccc(C(=O)Nc3ccccc3N)cc1)[C@@H](C)CN([C@H](C)CO)C2=O	-4	2	nt	0	1.5*	0.17	i
CO[C@H]1CN(C)C(=O)c2ccc(NS(=O)(=O)c3ccccc3)cc2OC[C@H](C)N(Cc2cccnc2)C[C@H]1C	-33	-4	-4[16.7 µM]	0	0	nt	nt
C/C(=N\Nc1nc(C)cc(=O)[nH]1)C1CC1	-5	-1	7	-7	0	nt	nt
CC(C)C#Cc1cnc2c(c1)C(=O)N([C@H](C)CO)C[C@H](C)[C@H](CN(C)C(=O)c1cnccn1)O2	0	-2	-41[16.7 µM]	2	1.5*	-0.007[42 µM]	i
Cc1ccc(S(=O)(=O)Nc2ccc3c(c2)CC(=O)N([C@H](C)CO)C[C@@H](C)[C@H](CN(C)C(=O)Nc2ccccc2)O3)cc1	-11	-6	18[16.7 µM]	0	2.2*	0.13	i
C[C@H]1CN([C@@H](C)CO)S(=O)(=O)c2ccc(-c3cccnc3)cc2O[C@@H]1CN(C)Cc1cccnc1	nt	1	7[16.7 µM]	1	nt	nt	nt
COc1ccc(NC(=O)c2[nH]ncc2[N+](=O)[O-])cc1	5	-1	-23	2	1.4*	-0.16	i
CCC(=O)N1C[C@@H](O)COC[C@H]2O[C@@H](CC(=O)NC)CC[C@@H]21	11	-1	-14[16.7 µM]	nt	0	nt	nt
OC[C@H]1[C@@H](c2ccc(-c3cccnc3)cc2)[C@@H]2CN(Cc3ccccn3)CCCCN12	-6	0	nt	0	1.5*	0.023	i
CCOC(=O)CSc1c(-c2ccc(Cl)cc2)[nH]c2ccccc12	-3	-3	12	0	1	nt	nt
CO[C@@H]1CN(C)C(=O)c2ccc(NS(=O)(=O)c3ccc(Oc4ccccc4)cc3)cc2OC[C@H](C)NC[C@@H]1C	3	2	-12[16.7 µM]	0	1.2*	0.17[42 µM]	i
Cc1[nH]c2ccccc2c1N=Nc1cc(C(=O)O)cc(C(=O)O)c1	-3	1	3	7	1.5*	0.056	i
Cc1noc(C)c1S(=O)(=O)N(C)C[C@H]1OCCCC[C@H](C)Oc2ccc(NC(=O)Nc3ccc(F)cc3)cc2C(=O)N([C@@H](C)CO)C[C@@H]1C	-4	0	21[16.7 µM]	0	0	nt	nt
CCOC(=O)C1(CCCc2ccccc2)CCN(C(=O)c2cc(C)nc(C)n2)CC1	-1	-2	17	1	0	nt	nt
CC(=O)c1c(C)[nH]c(C(=O)OCC(=O)Nc2cc(Cl)ccc2[N+](=O)[O-])c1C	0	nt	1	nt	0	nt	nt
COc1ccccc1C(=O)N1C[C@H]2[C@@H](c3ccccc31)[C@H](CO)N2C(=O)C1CCCCC1	0	-1	nt	-1	1.7*	0.02	i
CO[C@@H]1CN(C)C(=O)c2ccc(NS(=O)(=O)c3ccc(F)cc3)cc2OC[C@@H](C)N(C)C[C@H]1C	-1	2	3[16.7 µM]	0	206*	-0.009	i
O=C(C[C@H]1CC[C@@H](NC(=O)Nc2cc(F)ccc2F)[C@@H](CO)O1)Nc1ccc(-c2ccccc2)cc1	5	3	-8[16.7 µM]	2	1.3*	0.11[42 µM]	i
O=c1c2cc([N+](=O)[O-])cc([N+](=O)[O-])c2[nH]n1-c1ccccc1	-4	3	4	0	1.8*	0.26	i
COc1ccc(/C=N/NC(=O)c2cc(-c3ccc4c(c3)OCO4)n[nH]2)cc1OC	-1	nt	-103	nt	1.5*	0.19	i
CCCC(=O)c1ccc(OCc2cn(CC(=O)c3ccc(O)cc3)nn2)cc1	-1	-5	nt	0	1.5*	0.04	i
CN(C(=O)CCc1nnc(CCCCc2ccccc2)o1)C1CCOCC1	-16	-1	27	nt	1.4*	0.034	i
Cc1noc(C)c1NC(=O)N[C@@H]1C=C[C@@H](CC(=O)NCCCN(C)C)O[C@H]1CO	4	-1	nt	0	0	nt	nt
O=C(CC(=O)c1ccccc1)Nc1cccc([N+](=O)[O-])c1	9	0	nt	0	1.8*	0.11	i
CCOC(=O)c1ccc(NC(=O)NC(C)C2CCCO2)cc1 (stereo not given)	nt	nt	-13	nt	nt	nt	nt
SMILES	S100A4 inh HTS	F508del corr	Env fusion inh	E-sel inducer	FGF22 binding-1	FGF22 binding-2	SYPRO no-protein	others
C[C@H]1CN([C@@H](C)CO)C(=O)c2cc(NS(C)(=O)=O)ccc2O[C@@H]1CN(C)S(=O)(=O)c1ccccc1	nt	3	-28[16.7 µM]	0	nt	nt	nt
C[C@@H]1CCCCO[C@H](CN(C)C(=O)C2CCCCC2)[C@H](C)CN([C@H](C)CO)C(=O)c2cc(NS(C)(=O)=O)ccc2O1	9	1	3[16.7 µM]	0	1.7*	-0.1	i
Cc1ccc(S(=O)(=O)Nc2ccc3c(c2)C(=O)N([C@@H](C)CO)C[C@H](C)[C@@H](CN(C)CC2CCCCC2)O3)cc1	10	4	-30[16.7 µM]	1	1.5*	0.15[42 µM]	i
Cc1ccc(OCCCC(=O)Nc2ccc(S(=O)(=O)N3CCOCC3)cc2)cc1	-1	-2	nt	1	2.5*	-0.17	i	FGF22 TSA=0
Nc1nc(-c2cccnc2)nn1C(=O)c1ccc(F)cc1	11	2	5	-4	1.7*	0.22	i
CC(=O)Nc1ccc(C(=O)OCc2ccc(Cl)cc2)cc1	nt	nt	-7	nt	nt	nt	nt
CCS(=O)(=O)N1[C@H](C#N)[C@@H](c2ccc(C3=CCCCC3)cc2)[C@H]1CO	-4	2	nt	0	nt	nt	nt
COc1cccc(-c2ccc3c(c2)[C@H]2[C@H](CCN2C(=O)c2cccc(F)c2)[C@@H](CO)N3)c1	-5	1	nt	-1	0	nt	nt
COc1cccc(CNC(=O)C2(C)CCCCN2C)c1 (stereo not given)	33	-2	31	0	2.6*	-0.1	i
